Calls of active or inactive are those of the source. The rule behind the calls is not given here.
Columns and labels:
Mus musculus [1] = experiment: Toxicity in CD1 mouse assessed as change in body weight at 400 mg/kg, administered as single dose through oral gavage measured on day 1 (reference value: 33.5 +/- 4.34 g); type: organism-based; conditions: in vivo
Mus musculus [2] = experiment: Toxicity in CD1 mouse assessed as effect on clinical pathological parameters at 40 to 400 mg/kg, administered as single dose through oral gavage; type: organism-based; conditions: in vivo
Procedure, shortened: (§1)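 Male CD1 mice, 7 weeks old, 5 per group, given one oral gavage dose of 40, 200 or 400 mg/kg in 50 mM citrate buffer, pH 4.0, 5% DMSO, alongside a vehicle control group. Clinical signs, clinical pathology and histopathology were assessed, with the study ending on day 8.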

[3] = Downregulation of BCL2 mRNA expression in human DU145 cells xenografted in NMRI nude mouse at 40 mg/kg, po administered 5 times per week for 4 weeks by qPCR analysis; type: functional, organism-based; conditions: DU-145
Procedure, shortened: (§2)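 Half of each DU145 xenograft tumour was snap frozen for mRNA. MCL1 and BCL2 measured by quantitative real-time PCR: 10 min at 95°C, then 40 cycles of 95°C 15 s and 60°C 60 s. Comparative Ct method, normalized to HMBS and SDHA.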

[4] = Antiproliferative activity against human DU145 cells after 72 hrs by WST-1 proliferation assay; type: functional, cell-based; conditions: DU-145, 72 h
Procedure, shortened: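 Cells in RPMI-1640 (DU145, LNCaP, LNCaP-IL6+) or HAM's F-12 (PC3) with 10% FBS. DU145 and LNCaP-IL6+ seeded at 2 000 cells/well, LNCaP and PC3 at 5 000 cells/well, adhered 24 h, then exposed to compound for 72 h. WST-1 absorbance read at 450 nm with 630 nm reference. Background subtracted; expressed as percent of untreated cells.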

[5] = Downregulation of MCL1 mRNA expression in human DU145 cells xenografted in NMRI nude mouse at 40 mg/kg, po administered 5 times per week for 4 weeks by qPCR analysis; type: functional, organism-based; conditions: DU-145; procedure, shortened: as §2
Mus musculus [6] = experiment: AUC (0 to t) in mouse plasma assessed as galiellalactone level at 100 mg/kg, po by LC-MS/MS analysis; type: ADME, organism-based; conditions: in vivo
Procedure, shortened: (§3)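 Single dose to mice; oral, iv or ip as listed, in 5% DMSO/50 mM citrate buffer pH 4.0 (dosing solutions 0.5, 2 or 5 mg/mL). Oral dosing at 20 mL/kg. Terminal blood under barbiturate anaesthesia at eight time-points to 8 h, n=3 mice per time-point, EDTA plasma. Acetonitrile precipitation with internal standard, LC-MS/MS against plasma calibration lines. Non-compartmental analysis on mean data, trapezoidal AUC.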

Mus musculus [7] = experiment: AUC (0 to infinity) in mouse plasma assessed as galiellalactone level at 100 mg/kg, po by LC-MS/MS analysis; type: ADME, organism-based; set-up: dose 100 mg/kg, time infinity, route oral; conditions: in vivo; procedure, shortened: as §3
Mus musculus [8] = experiment: Cmax in mouse plasma assessed as galiellalactone level at 100 mg/kg, po by LC-MS/MS analysis; type: ADME, organism-based; set-up: dose 100 mg/kg, route oral; conditions: in vivo; procedure, shortened: as §3
Mus musculus [9] = experiment: Toxicity in CD1 mouse assessed as change in body weight at 200 mg/kg, administered as single dose through oral gavage measured on day 1 (reference value: 33.5 +/- 4.34 g); type: organism-based; conditions: in vivo
Plasma [10] = experiment: Half life in human plasma assessed as formation of galiellalactone at 5 uM by LC-MS/MS analysis; type: ADME, cell-free
Procedure, shortened: (§4)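 Plasma of each species incubated at 37 °C with compound at 5 µM initial, 1% DMSO, n=2. Simvastatin and eucatropine run as controls. Aliquots taken at 0, 5, 15, 30 and 60 min and quenched with acetonitrile containing internal standard, then analysed by LC-MS/MS.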

Mus musculus [11] = experiment: Cmax in mouse plasma assessed as galiellalactone level at 40 mg/kg, po by LC-MS/MS analysis; type: ADME, organism-based; set-up: dose 40 mg/kg, route oral; conditions: in vivo; procedure, shortened: as §3
Mus musculus [12] = experiment: Tmax in mouse plasma assessed as galiellalactone level at 40 mg/kg, po by LC-MS/MS analysis; type: ADME, organism-based; conditions: in vivo
Mus musculus [13] = experiment: Toxicity in CD1 mouse assessed as effect on clinical signs at 40 to 400 mg/kg, administered as single dose through oral gavage; type: organism-based; conditions: in vivo; procedure, shortened: as §1
Mus musculus [14] = experiment: Toxicity in CD1 mouse assessed as change in body weight at 40 mg/kg, administered as single dose through oral gavage measured on day 8 (reference value: 32.28 +/- 4.42 g); type: organism-based; conditions: in vivo
Mus musculus [15] = experiment: Toxicity in CD1 mouse assessed as change in body weight at 200 mg/kg, administered as single dose through oral gavage measured on day 4 (reference value: 34.68 +/- 4.71 g); type: organism-based; conditions: in vivo
Plasma [16] = experiment: Half life in mouse plasma assessed as formation of galiellalactone at 5 uM by LC-MS/MS analysis; type: ADME, cell-free; procedure, shortened: as §4
[17] = Toxicity in CD1 mouse at 40 to 400 mg/kg, administered as single dose through oral gavage; type: organism-based; conditions: in vivo
Procedure, shortened: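 Male CD1 mice, 7 weeks old (27.0–38.5 g), 5 per group, given one oral gavage dose of 40, 200 or 400 mg/kg as a solution in 50 mM citrate buffer pH 4.0 with 5% DMSO. Vehicle-only control group. Weighed at randomization, day 1 before dosing, day 4 and day 8 (study end). Clinical signs, clinical pathology and histopathology were assessed to set the MTD.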

Mus musculus [18] = experiment: Cmax in mouse plasma assessed as galiellalactone level at 10 mg/kg, po by LC-MS/MS analysis; type: ADME, organism-based; set-up: dose 10 mg/kg, route oral; conditions: in vivo; procedure, shortened: as §3
Mus musculus [19] = experiment: Apparent half life in mouse plasma assessed as galiellalactone level at 10 mg/kg, po by LC-MS/MS analysis; type: ADME, organism-based; conditions: in vivo; procedure, shortened: as §3
DU-145 = experiment: Antiproliferative activity against human DU145 cells xenografted in NMRI nude mouse assessed as reduction in Ki67 ratio at 40 mg/kg, po administered 5 times per week for 4 weeks by Ki67 staining-based immunohistochemical analysis; type: functional, organism-based
Procedure, shortened: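 Tumours from the oral DU145 xenograft study were fixed in formaldehyde and sectioned. IHC used the EnVision Flex kit with anti-Ki67 and anti-pSTAT3 antibodies, imaged at 10× bright field. Ki67 scored as Ki67-positive cells over total cells.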

Mus musculus [20] = experiment: Toxicity in CD1 mouse assessed as change in body weight at 400 mg/kg, administered as single dose through oral gavage measured on day 4 (reference value: 34.68 +/- 4.71 g); type: organism-based; conditions: in vivo
Mus musculus [21] = experiment: Apparent half life in mouse plasma assessed as galiellalactone level at 100 mg/kg, po by LC-MS/MS analysis; type: ADME, organism-based; conditions: in vivo; procedure, shortened: as §3

COC(=O)[C@H](CS[C@H]1C2C(=O)O[C@@H]3CC[C@H](C[C@@H]1C)[C@]23O)NC(C)=O (some centres not stated)
Activity (Mus musculus [1]): 33.16 g
Activity (Mus musculus [2]): Non-toxic
Activity [3]: Active
IC50 [4]: 4.81 µM
Activity [5]: Active
AUCt (Mus musculus [6]): 676 µg/mL/min
AUC (Mus musculus [7]): 679 µg/mL/min
Cmax (Mus musculus [8]): 7478 ng/mL
Activity (Mus musculus [9]): 33.56 g
t1/2 (Plasma [10]): < 5 min
Cmax (Mus musculus [11]): 3733 ng/mL
Tmax (Mus musculus [12]): 15 min
Activity (Mus musculus [13]): Non-toxic
Activity (Mus musculus [14]): 31.12 g
Activity (Mus musculus [15]): 35.3 g
t1/2 (Plasma [16]): < 5 min
MTD [17]: 400 mg/kg
Cmax (Mus musculus [18]): 1893 ng/mL
t1/2(app) (Mus musculus [19]): 92 min
inhibition (DU-145): Active
Activity (Mus musculus [20]): 34.76 g
t1/2(app) (Mus musculus [21]): 180 min

Source: ChEMBL document CHEMBL3822375, “Preclinical Characterization of 3β-(N-Acetyl l-cysteine methyl ester)-2aβ,3-dihydrogaliellalactone (GPA512), a Prodrug of a Direct STAT3 Inhibitor for the Treatment of Prostate Cancer” (J Med Chem, 2016)
